This is a sample that favours compounds with a hit; in the whole collection about 1.8% have one here.
CHRM4 PAM: potentiates acetylcholine response at human M4 receptor; CHO-K1 hM4/Gqi5, Fluo-8 calcium fluorescence, ACh EC20; 0% = ACh EC20, 100% = maximal ACh; actives 0.4% (n = 360,000); P08173; activation, % at 3 µM;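 active = activation above its plate's cutoff, the mean activation of sample wells plus 3 SD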
Target sequence (P08173 whole entry, looked up): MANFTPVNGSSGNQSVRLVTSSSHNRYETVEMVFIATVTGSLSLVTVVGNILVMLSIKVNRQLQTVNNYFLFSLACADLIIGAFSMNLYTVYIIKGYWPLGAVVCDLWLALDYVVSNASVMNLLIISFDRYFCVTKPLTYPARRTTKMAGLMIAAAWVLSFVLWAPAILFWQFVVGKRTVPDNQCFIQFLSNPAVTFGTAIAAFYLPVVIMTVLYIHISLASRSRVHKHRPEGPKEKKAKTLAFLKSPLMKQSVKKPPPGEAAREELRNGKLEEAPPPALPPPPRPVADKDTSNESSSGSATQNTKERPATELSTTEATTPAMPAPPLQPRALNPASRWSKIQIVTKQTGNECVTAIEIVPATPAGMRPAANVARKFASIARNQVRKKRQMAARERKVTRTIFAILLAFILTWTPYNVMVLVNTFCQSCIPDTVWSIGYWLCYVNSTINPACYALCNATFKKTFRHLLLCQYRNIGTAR
M5 ag: agonists of human muscarinic M5 receptor (CHRM5); CHO-K1 hM5 cells, Fluo-8 calcium fluorescence; 0% DMSO wells, 100% maximal acetylcholine response; actives 0.19% (n = 360,000); P08912; activation, % at 3 µM; AID 624037;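 active = activation above the run's mean over test compounds plus 3 SD, cut at about 23% in these data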;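 also: signal is peak over basal fluorescence ratio across the kinetic read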
M4 ag: agonists of human muscarinic M4 receptor (CHRM4); P08173; CHO-K1 hM4/Gqi5, Fluo-8 calcium fluorescence; vehicle 0%, full acetylcholine response 100%; activation, % at 3 µM; actives 0.14% (n = 360,000);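 active = activation above the run mean over all test wells plus 3 SD, cut at about 32% in these data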;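 also: peak over basal fluorescence ratio per well then scaled between controls; 0% = DMSO wells and 100% = acetylcholine at EC100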
M5 PAM: CHRM5 positive allosteric modulation. P08912. activation, % at 3 µM. CHO-K1 hM5, Fluo-8 calcium, ACh EC20 PAM; 0% = ACh EC20, 100% = ACh EC100. actives 0.3% (n = 360,000);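 active = activation above the run cutoff, the mean activation of all test compounds plus 3 SD, cut at about 18% in these data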
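Measured by: Fluo-8 calcium fluorescence; material: human M5 receptor in CHO-K1 cells; schedule: Post-acetylcholine fluorescence recording 140 s; benchmarks: low control EC20 acetylcholine (0%), high control EC100 acetylcholine (100%); read-out: Max/basal fluorescence ratio as % of EC20–EC100 ACh window; compound: single dose, 3 µM nominal final test concentration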
M5 antag: antagonists of human muscarinic M5 receptor (CHRM5); P08912; inhibition, % at 3 µM; actives 0.59% (n = 360,000); CHO-hM5 cells, Fluo-8 calcium fluorescence, ACh EC80;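 active = inhibition above a per-plate cutoff, the mean of that plate's test compounds plus 3 SD, cut at about 27% in these data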;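 also: 0% = acetylcholine EC80 with DMSO and 100% = DMSO without agonist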
CHRM4 antagonist: blocks acetylcholine activation of human M4 receptor. P08173. CHO-hM4 cells, ACh EC80, Fluo-8 calcium fluorescence. inhibition, % at 3 µM. actives 0.73% (n = 360,000). AID 624125;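 active = inhibition above its plate's cutoff, the mean inhibition of sample wells plus 3 SD, cut at about 27% in these data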;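 also: 0% = acetylcholine EC80 with DMSO and 100% = DMSO without agonist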
The depositor's hits bear a star; ! = a repeat was not active.

SMILES	CHRM4 PAM	M5 ag	M4 ag	M5 PAM	M5 antag	CHRM4 antagonist
Oc1ccccc1Oc1ncc(Br)c(N2CCOCC2)n1	-18	-8	1	-23	11	40*
CC(=O)Nc1cccc(-c2ccnc3c2CC(C)(C(=O)NCCC(F)(F)F)O3)c1 (centres undefined)	7	0	1	2	-7	-7
COc1cccc(OCC(O)CN2CCN(C(c3ccccc3)c3ccccc3)CC2)c1 (centres undefined)	-12	-16	2	-28	3	-5
O=C(c1ccc(=O)[nH]n1)N1CCN(S(=O)(=O)c2ccc(C(F)(F)F)cc2)CC1	2	-9	1	-11	-2	-16
COc1ccccc1N1CCN(CCCCCCOc2ccc(F)cc2)CC1	-12	-6	5	-19	39*	2
c1ccc(Nc2nc(-c3ccccn3)cs2)cc1	3	-8	1	-15	-2	3
c1ccc2c(c1)ncn2-c1cncnc1	4	1	0	-1	1	-6
O=C(Cc1c(Cl)cccc1Cl)N1CCN(S(=O)(=O)c2cccs2)CC1	3	-1	0	5	-2	-1
CC1CCCCC1NC(=O)COC(=O)c1ccc2c(c1)NC(=O)CS2 (centres undefined)	2	2	4	-4	11	-3
CCOCCCNC(=O)c1oc2ccc3c(c2c1C)C(O)CC(C)(C)O3 (centres undefined)	2	-2	2	-3	2	6
NC(Cc1ccc(F)cc1)c1csc(NC(=O)NC(c2ccccc2)c2ccccc2)n1 (centres undefined)	7	2	17	-1	3	28*
COc1cc(C=C2C(=O)OC(C)(C)OC2=O)cc(Cl)c1OCC(=O)Nc1ccccc1	10	1	1	2	6	-6
COc1ccc(OCc2nn3c(-c4cccc(OC)c4)nnc3s2)cc1	21*	-2	2	4	-5	-13
O=C(Nc1ccccn1)c1ccc2ccccc2c1O	-2	11	2	19*	-12	-2
O=C(O)c1cccc(Nc2nc3ccccc3nc2NS(=O)(=O)c2cccs2)c1	18*	-1	1	0	-8	-24
C[C@H](CO)N1C[C@H](C)[C@H](CN(C)S(=O)(=O)c2cccs2)Oc2ccc(NC(=O)Nc3ccc4c(c3)OCO4)cc2CC1=O	-16	-2	1	-2	12	41*
O=C(N/C(=C/c1cccc([N+](=O)[O-])c1)C(=O)N1CCCCC1)c1ccco1	-4	-3	2	-10	32*	-6
CCN1/C(=C\C(=S)Nc2ccccc2)Sc2ccccc21	-4	1	3	-6	13	3
COCCNc1nc(NCc2cccs2)nc2ccsc12	-16	96*	159*	-21	81*	92*
CCc1nnc(NC(=O)CSc2nnc3nc(C)cc(C)n23)s1	18*	-3	2	0	10	-21
Cc1ccc(C)c(NC(=O)CSc2nc(=O)n(CCN3CCOCC3)c3c2CCCC3)c1	5	-1	3	3	13	0
CC(C(=O)O)c1ccc(N2Cc3ccccc3C2=O)cc1 (centres undefined)	-14	-1	1	-17	9	40*
COc1ccccc1-c1ccc(/C=C2/C=C(C)OC2=O)o1	6	-2	2	2	1	-10
Cc1nn(C)c(C)c1NS(=O)(=O)c1c(C)n[nH]c1C	-3	-1	0	-6	10	-3
CC(C)CCN1CCN(Cc2cccc(-n3cccn3)c2)CC1CCO (centres undefined)	-25	-8	0	-1	4	2
SMILES	CHRM4 PAM	M5 ag	M4 ag	M5 PAM	M5 antag	CHRM4 antagonist
CC(C)[C@H](NC(=O)N1c2ccccc2NC(=O)[C@@H]1C(C)C)C(=O)N1CCC(C(=O)O)CC1	1	1	0	-2	8	-6
CCOC(=O)CCc1c(C)n(CC)c2cc(-c3ccccc3OC)nn2c1=O	19*	-9	-1	13	0	-9
Cc1ccccc1OCCn1cc(C(=S)N2CCCC2)c2ccccc21	-3	-6	1	-15	-9	-7
Cc1ccc(-c2csc(N3CCN(CCCn4c(-c5ccncc5)nc5ccccc54)CC3)n2)cc1	-6	-6	6	-24	18	12
CCOC(=O)CSc1nc(N)nc(C)c1Cl	-7	-10	2	-19	27*	7
c1coc(CN(Cc2ccco2)c2ncnc3c2oc2ccccc23)c1	-23	4	7	-23	32*	37*
COc1cc(-c2noc(C)c2-c2ccc(N(C)C)nc2)cc(OC)c1OC	-7	36*	36*	-12	12	-3
FC(F)Oc1ccc(NC(=S)NC2CCSc3ccccc32)cc1 (centres undefined)	-19	0	17	-18	43*	60*
Cc1cc(C)c2c(n1)sc1c(N3CCN(C)CC3)ncnc12	25	0	1	-1	8	17
CCN(CC)S(=O)(=O)c1ccc(Oc2ccccc2)c(N)c1	2	-1	4	9	8	6
CCN(C(=O)COC(=O)CCC(=O)c1cccs1)c1ccccc1	8	4	1	7	-10	-6
Clc1cccc2c1Sc1ccccc1CC2N1CCNCC1 (centres undefined)	-20	-3	19	-19	78*	68*
COc1ncnc2c1cnn2-c1ccccc1	27*	0	1	4	-8	-16
CCC1(c2ccc(F)cc2)NC(=O)N(CC(=O)N2c3ccccc3NC(=O)CC2C)C1=O (centres undefined)	7	0	1	2	-2	-7
COc1ccc(C(=O)N2CCCC(Nc3ccc(C)c(C)c3)C2)cc1 (centres undefined)	1	-1	1	0	0	1
Cn1c(CCN2CCN(c3ccccn3)CC2)nc2cc(NS(=O)(=O)c3ccc(Cl)cc3)ccc21	-14	-7	20	-16	27*	21
FC(F)(F)c1nc2ccccc2[nH]1	15*	0	0	4	11	10
COc1ccc(OCCNC(=O)C2(C)CCN2Cc2ccc3ccccc3c2)cc1 (centres undefined)	-13	0	10	-19	14	29*
Cc1sc2ncn3c(C)nnc3c2c1C	19*	-1	0	4	-1	0
